Measured values from ChEMBL document CHEMBL1135888, “Synthesis of new covalently bound kappa-carrageenan-AZT conjugates with improved anti-HIV activities” (J Med Chem, 2002).
Several values for one entry are separate records, joined by “and”; a condition that tells them apart may be missing. Identical values can stand only once.

Assays:
MT4 [1] = experiment: Concentration required to inhibit the cytopathicity of HIV-1 strain BRU by 50% in MT-4 cells (expressed in AZT equivalent); assay type: functional, cell-based; details: Homo sapiens
Procedure, shortened: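 MT-4 cells (3 × 10⁵), cultured in RPMI/10% FCS, were pretreated with compound for 1 h at 37 °C. Cells were then infected with HIV-1 BRU (MOI 0.1 CCID/cell) for 1 h, washed three times and cultured 7 days with or without compound, with medium renewed on day 3. Cytopathicity was scored microscopically, in duplicate. Final DMSO was <2%, with DMSO-matched standard assays.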

MT4 [2] = experiment: Concentration required to cause 50% death of uninfected MT-4 cells (expressed in AZT equivalent); assay type: functional, Homo sapiens
Procedure, shortened: (§1)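 Uninfected MT-4 cells were exposed to compound. Growth was followed and viability measured by trypan blue exclusion, or as viability of mock-infected cells on day 5. CC50 is the concentration giving 50% cell death.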

MT4 [3] = experiment: Concentration required to inhibit the cytopathicity of HIV-1 strain IIIB by 50% in MT-4 cells (expressed in AZT equivalent); assay type: functional, cell-based; details: Homo sapiens
Procedure, shortened: (§2)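 MT-4 cells in RPMI 1640 with 10% heat-inactivated FCS, 2 mM L-glutamine, 0.1% bicarbonate and 20 µg/mL gentamicin were infected with HIV-1 IIIB before compound was added. Inhibition of virus-induced cytopathicity was read 5 days after infection.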

[4] = half life required for 50% hydrolysis of compound to AZT upon incubation in NHS; assay type: ADME, organism-based; details: human, NHS (human serum)
Procedure, shortened: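 Incubation at 37 °C in normal human serum. Samples were quenched with ice-cold methanol, centrifuged and filtered, then run on HPLC at 267 nm. t1/2 is the time to 50% hydrolysis to AZT.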

Homo sapiens = species on record: Homo sapiens; experiment: % Nucleoside derivatives released after 48 hr of hydrolysis at pH 7.2; assay type: functional
Procedure, shortened: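 Incubation at 37 °C for 48 h in normal human serum (pH 7.2). Aliquots were quenched in ice-cold methanol and centrifuged, and supernatants were filtered. HPLC used a 20–100% solvent B gradient over 20 min with detection at 267 nm. Percent of AZT and succinate-AZT released was calculated from peak areas.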

MT4 [5] = experiment: Concentration required to inhibit the cytopathicity of HIV-1 strain IIIB by 50% in MT-4 cells (expressed in k-carrageenan equivalent); assay type: functional, cell-based; details: Homo sapiens; procedure, shortened: as §2
MT4 [6] = experiment: Concentration required to cause 50% death of uninfected MT-4 cells (expressed in k-carrageenan equivalent); assay type: functional, Homo sapiens; procedure, shortened: as §1

Structure (SMILES) | EC50 (MT4 [1]) | CC50 (MT4 [2]) | EC50 (MT4 [3]) | half-life [4] | Release (Homo sapiens) | EC50 (MT4 [5]) | CC50 (MT4 [6]) | CC50 (MT4 [6]; Homo sapiens, MT4, read-out: CC50)
Cc1cn([C@H]2C[C@H](N=[N+]=[N-])[C@@H](CO)O2)c(=O)[nH]c1=O [ZIDOVUDINE] | 0.025 µM | > 100 µM and 42 µM | – | – | – | – | – | –
Cc1cn([C@H]2C[C@H](N=[N+]=[N-])[C@@H](COC(=O)CCC(=O)O)O2)c(=O)[nH]c1=O | 0.015 µM | > 50 µM and 130 µM | 0.065 µM | 25 h | 100% | – | – | –
CO[C@H]1O[C@@H]2CO[C@@H]([C@H]1O)[C@H]2O[C@@H]1O[C@H](CO)[C@H](OS(=O)(=O)[O-])[C@H](O[C@H]2O[C@@H]3CO[C@@H]([C@H]2O)[C@H]3O[C@@H]2O[C@H](COC(=O)CCC(=O)OC[C@H]3O[C@@H](n4cc(C)c(=O)[nH]c4=O)C[C@@H]3N=[N+]=[N-])[C@H](OS(=O)(=O)[O-])[C@H](O[C@H]3O[C@@H]4CO[C@@H]([C@H]3O)[C@H]4O[C@@H]3O[C@H](CO)[C@H](OS(=O)(=O)[O-])[C@@H](O[C@H]4O[C@@H]5CO[C@@H]([C@H]4O)[C@H]5O[C@@H]4O[C@H](CO)[C@H](OS(=O)(=O)[O-])[C@H](O[C@H]5O[C@@H]6CO[C@@H]([C@H]5O)[C@H]6O[C@@H]5O[C@H](COC(=O)CCC(=O)OC[C@H]6O[C@@H](n7cc(C)c(=O)[nH]c7=O)C[C@@H]6N=[N+]=[N-])[C@H](OS(=O)(=O)[O-])[C@H](O[C@H]6O[C@@H]7CO[C@@H]([C@H]6O)[C@H]7O[C@@H]6O[C@H](CO)[C@H](OS(=O)(=O)[O-])[C@@H](O[C@H]7O[C@@H]8CO[C@@H]([C@H]7O)[C@H]8O[C@@H]7O[C@H](CO)[C@H](OS(=O)(=O)[O-])[C@H](O[C@H]8O[C@@H]9CO[C@@H]([C@H]8O)[C@H]9O[C@@H]8O[C@H](COC(=O)CCC(=O)OC[C@H]9O[C@@H](n%10cc(C)c(=O)[nH]c%10=O)C[C@@H]9N=[N+]=[N-])[C@H](OS(=O)(=O)[O-])[C@H](O[C@H]9O[C@@H]%10CO[C@@H]([C@H]9O)[C@H]%10O[C@@H]9O[C@H](CO)[C@H](OS(=O)(=O)[O-])[C@H](C)[C@H]9O)[C@H]8O)[C@H]7O)[C@H]6O)[C@H]5O)[C@H]4O)[C@H]3O)[C@H]2O)[C@H]1O.[Na+].[Na+].[Na+].[Na+].[Na+].[Na+].[Na+].[Na+].[Na+] | – | – | 0.109 µM | – | 39% | 1.6 mg/L | 300 mg/L | 300 mg/L
